According to ChEMBL document CHEMBL3784960, “New 4-Functionalized Glutamate Analogues Are Selective Agonists at Metabotropic Glutamate Receptor Subtype 2 or Selective Agonists at Metabotropic Glutamate Receptor Group III” (J Med Chem, 2016):
Calls of active or inactive are those of the source. The rule behind the calls is not given here.

Biological target: T1, Excitatory amino acid transporter 2 (Homo sapiens, UniProt P43004)
Experiment: Inhibition of human EAAT2 assessed as [3H]Asp uptake

T1 sequence (P43004 whole entry): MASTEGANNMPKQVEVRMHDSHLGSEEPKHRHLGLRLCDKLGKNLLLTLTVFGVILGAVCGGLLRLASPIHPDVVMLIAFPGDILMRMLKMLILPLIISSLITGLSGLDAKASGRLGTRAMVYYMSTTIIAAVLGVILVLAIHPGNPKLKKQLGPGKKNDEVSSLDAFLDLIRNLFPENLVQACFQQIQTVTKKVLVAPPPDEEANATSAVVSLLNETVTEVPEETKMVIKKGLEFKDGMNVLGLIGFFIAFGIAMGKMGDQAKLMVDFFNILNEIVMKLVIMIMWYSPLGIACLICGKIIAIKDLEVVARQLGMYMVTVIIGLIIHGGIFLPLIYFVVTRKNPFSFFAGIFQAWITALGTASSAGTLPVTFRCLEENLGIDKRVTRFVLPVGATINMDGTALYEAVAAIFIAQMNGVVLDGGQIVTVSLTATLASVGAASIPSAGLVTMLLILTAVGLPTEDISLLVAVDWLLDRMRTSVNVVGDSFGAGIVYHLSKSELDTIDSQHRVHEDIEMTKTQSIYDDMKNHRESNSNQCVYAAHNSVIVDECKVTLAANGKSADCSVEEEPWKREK

| SMILES | IC50 [µM] |
| --- | --- |
| N[C@@H](C[C@]1(C(=O)O)C[C@H]1C(=O)O)C(=O)O | > 300 |
| N[C@@H](C[C@@]1(C(=O)O)C[C@@H]1C(=O)O)C(=O)O | > 300 |

Biological target: not listed separately
Experiment: Displacement of [3H]AMPA from rat synaptosome AMPA receptor after 30 mins by microplate scintillation counter analysis

| SMILES | IC50 [µM] |
| --- | --- |
| N[C@@H](C[C@]1(C(=O)O)C[C@H]1C(=O)O)C(=O)O | > 100 |
| N[C@@H](C[C@@]1(C(=O)O)C[C@@H]1C(=O)O)C(=O)O | > 100 |

Biological target: Metabotropic glutamate receptor 8 (Rattus norvegicus, UniProt P70579)
Experiment: Agonist activity at rat mGlu8 receptor expressed in HEK293 cells assessed as IP1 accumulation by IP-One functional assay
Assay type: cell-based
How it was run: (§1)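 HEK293 cells were transiently electroporated with the rat receptor plus a chimeric Gi/Gq protein for PLC coupling and EAAC1. Medium was replaced by Glutamax at least 2 h before agonist. IP1 accumulation was measured by HTRF 24 h post-transfection, at least in duplicate. EC50 ± SEM came from n = 4−6 experiments.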

| SMILES | EC50 [µM] |
| --- | --- |
| N[C@@H](C[C@]1(C(=O)O)C[C@H]1C(=O)O)C(=O)O | 0.68 |
| N[C@@H](C[C@@]1(C(=O)O)C[C@@H]1C(=O)O)C(=O)O | 20.8 |

Biological target: T2, Excitatory amino acid transporter 1 (Homo sapiens, UniProt P43003)
T2 sequence (P43003 whole entry): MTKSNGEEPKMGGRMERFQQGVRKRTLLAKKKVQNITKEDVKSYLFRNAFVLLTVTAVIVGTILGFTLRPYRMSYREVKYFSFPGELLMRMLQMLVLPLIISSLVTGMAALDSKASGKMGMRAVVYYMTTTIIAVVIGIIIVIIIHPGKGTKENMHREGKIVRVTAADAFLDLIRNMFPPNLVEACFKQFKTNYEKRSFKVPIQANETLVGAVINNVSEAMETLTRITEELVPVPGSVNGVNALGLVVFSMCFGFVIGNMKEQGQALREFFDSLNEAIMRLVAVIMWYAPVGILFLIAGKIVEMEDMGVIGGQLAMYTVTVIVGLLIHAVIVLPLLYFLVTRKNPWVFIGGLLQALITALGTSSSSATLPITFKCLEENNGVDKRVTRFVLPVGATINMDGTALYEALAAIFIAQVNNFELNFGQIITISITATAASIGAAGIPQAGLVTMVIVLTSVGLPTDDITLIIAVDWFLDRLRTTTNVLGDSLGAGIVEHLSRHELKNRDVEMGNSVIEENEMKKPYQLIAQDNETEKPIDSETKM
Experiment: Substrate activity at human EAAT1 assessed as [3H]Asp uptake measured up to 300 uM

| SMILES | Activity |
| --- | --- |
| N[C@@H](C[C@]1(C(=O)O)C[C@H]1C(=O)O)C(=O)O | inactive |
| N[C@@H](C[C@@]1(C(=O)O)C[C@@H]1C(=O)O)C(=O)O | inactive |

Biological target: T2, Excitatory amino acid transporter 1
Experiment: Inhibition of human EAAT1 assessed as [3H]Asp uptake

| SMILES | IC50 [µM] |
| --- | --- |
| N[C@@H](C[C@]1(C(=O)O)C[C@H]1C(=O)O)C(=O)O | > 300 |
| N[C@@H](C[C@@]1(C(=O)O)C[C@@H]1C(=O)O)C(=O)O | > 300 |

Biological target: not listed separately
Experiment: Displacement of [3H]KA from rat synaptosome KA receptor after 60 mins by microplate scintillation counter analysis

| SMILES | IC50 [µM] |
| --- | --- |
| N[C@@H](C[C@]1(C(=O)O)C[C@H]1C(=O)O)C(=O)O | > 100 |
| N[C@@H](C[C@@]1(C(=O)O)C[C@@H]1C(=O)O)C(=O)O | > 100 |

Biological target: T1, Excitatory amino acid transporter 2
Experiment: Substrate activity at human EAAT2 assessed as [3H]Asp uptake measured up to 300 uM

| SMILES | Activity |
| --- | --- |
| N[C@@H](C[C@]1(C(=O)O)C[C@H]1C(=O)O)C(=O)O | inactive |
| N[C@@H](C[C@@]1(C(=O)O)C[C@@H]1C(=O)O)C(=O)O | inactive |

Biological target: Metabotropic glutamate receptor 1 (Rattus norvegicus, UniProt P23385)
Sequence (P23385 whole entry): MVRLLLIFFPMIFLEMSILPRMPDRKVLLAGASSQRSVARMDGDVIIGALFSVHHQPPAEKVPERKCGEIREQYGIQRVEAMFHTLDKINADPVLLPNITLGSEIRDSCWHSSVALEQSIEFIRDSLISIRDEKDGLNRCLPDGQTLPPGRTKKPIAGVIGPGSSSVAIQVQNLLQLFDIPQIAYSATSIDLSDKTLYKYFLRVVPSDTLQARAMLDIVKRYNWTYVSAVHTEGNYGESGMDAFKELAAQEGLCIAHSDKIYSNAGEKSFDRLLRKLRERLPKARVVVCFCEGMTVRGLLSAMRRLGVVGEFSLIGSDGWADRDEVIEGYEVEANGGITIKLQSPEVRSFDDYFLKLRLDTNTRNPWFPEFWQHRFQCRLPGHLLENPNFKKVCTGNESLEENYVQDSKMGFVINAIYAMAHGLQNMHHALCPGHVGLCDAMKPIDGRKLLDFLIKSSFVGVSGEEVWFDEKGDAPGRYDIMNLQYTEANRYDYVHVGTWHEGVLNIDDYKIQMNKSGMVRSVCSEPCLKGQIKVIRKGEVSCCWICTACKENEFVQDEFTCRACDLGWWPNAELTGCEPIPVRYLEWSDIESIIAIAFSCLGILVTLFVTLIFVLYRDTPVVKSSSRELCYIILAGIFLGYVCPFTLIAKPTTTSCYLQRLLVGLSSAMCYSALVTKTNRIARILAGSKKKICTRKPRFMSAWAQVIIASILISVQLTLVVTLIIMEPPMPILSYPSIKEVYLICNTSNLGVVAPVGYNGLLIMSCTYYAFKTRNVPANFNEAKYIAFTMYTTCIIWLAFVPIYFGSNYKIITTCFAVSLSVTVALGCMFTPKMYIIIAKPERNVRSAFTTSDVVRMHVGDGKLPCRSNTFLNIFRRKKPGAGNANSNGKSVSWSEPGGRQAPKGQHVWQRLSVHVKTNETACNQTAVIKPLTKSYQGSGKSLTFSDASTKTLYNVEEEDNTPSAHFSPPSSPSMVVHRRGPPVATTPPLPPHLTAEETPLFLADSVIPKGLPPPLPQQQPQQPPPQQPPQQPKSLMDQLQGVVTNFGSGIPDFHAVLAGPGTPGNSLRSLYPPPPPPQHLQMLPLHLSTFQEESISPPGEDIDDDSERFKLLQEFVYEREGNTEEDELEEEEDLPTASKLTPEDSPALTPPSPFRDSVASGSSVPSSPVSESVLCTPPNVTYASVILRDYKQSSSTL
Experiment: Agonist activity at rat mGlu1 receptor expressed in HEK293 cells assessed as IP1 accumulation by IP-One functional assay
Assay type: cell-based
How it was run: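 Rat group I receptor transiently electroporated into HEK293 with the EAAC1 glutamate transporter; medium switched to Glutamax at least 2 h before stimulation. IP1 was read by HTRF (IP-One kit) 24 h after transfection. Runs were at least in duplicate, with EC50 ± SEM from n = 4−6 experiments.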

| SMILES | EC50 [µM] |
| --- | --- |
| N[C@@H](C[C@]1(C(=O)O)C[C@H]1C(=O)O)C(=O)O | > 1000 |
| N[C@@H](C[C@@]1(C(=O)O)C[C@@H]1C(=O)O)C(=O)O | > 1000 |

Biological target: Metabotropic glutamate receptor 4 (Rattus norvegicus, UniProt P31423)
Experiment: Agonist activity at rat mGlu4 receptor expressed in HEK293 cells assessed as IP1 accumulation by IP-One functional assay
Assay type: cell-based
How it was run: as §1

| SMILES | EC50 [µM] |
| --- | --- |
| N[C@@H](C[C@]1(C(=O)O)C[C@H]1C(=O)O)C(=O)O | 0.13 |
| N[C@@H](C[C@@]1(C(=O)O)C[C@@H]1C(=O)O)C(=O)O | 2.48 |

Biological target: Metabotropic glutamate receptor 2 (Homo sapiens) (UniProt Q14416)
Experiment: Agonist activity at mGlu2 receptor (unknown origin) assessed as IP1 accumulation preincubated with 3 uM LY341495 for 20 mins followed by addition of 1 mM of compound by IP-One functional assay
How it was run: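 Single-dose test in HEK293 cells cotransfected with rat receptor, chimeric Gi/Gq and EAAC1. Cells were pretreated with 3 μM LY341495 for 20 min at 37 °C, washed twice, then stimulated with 1 mM compound. IP1 was read by HTRF 24 h post-transfection. Comparison was against vehicle by one-way ANOVA with Dunnett's test.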

| SMILES | Activity |
| --- | --- |
| N[C@@H](C[C@]1(C(=O)O)C[C@H]1C(=O)O)C(=O)O | Active |

Biological target: Metabotropic glutamate receptor 7 (Rattus norvegicus, UniProt P35400)
Sequence (P35400 whole entry): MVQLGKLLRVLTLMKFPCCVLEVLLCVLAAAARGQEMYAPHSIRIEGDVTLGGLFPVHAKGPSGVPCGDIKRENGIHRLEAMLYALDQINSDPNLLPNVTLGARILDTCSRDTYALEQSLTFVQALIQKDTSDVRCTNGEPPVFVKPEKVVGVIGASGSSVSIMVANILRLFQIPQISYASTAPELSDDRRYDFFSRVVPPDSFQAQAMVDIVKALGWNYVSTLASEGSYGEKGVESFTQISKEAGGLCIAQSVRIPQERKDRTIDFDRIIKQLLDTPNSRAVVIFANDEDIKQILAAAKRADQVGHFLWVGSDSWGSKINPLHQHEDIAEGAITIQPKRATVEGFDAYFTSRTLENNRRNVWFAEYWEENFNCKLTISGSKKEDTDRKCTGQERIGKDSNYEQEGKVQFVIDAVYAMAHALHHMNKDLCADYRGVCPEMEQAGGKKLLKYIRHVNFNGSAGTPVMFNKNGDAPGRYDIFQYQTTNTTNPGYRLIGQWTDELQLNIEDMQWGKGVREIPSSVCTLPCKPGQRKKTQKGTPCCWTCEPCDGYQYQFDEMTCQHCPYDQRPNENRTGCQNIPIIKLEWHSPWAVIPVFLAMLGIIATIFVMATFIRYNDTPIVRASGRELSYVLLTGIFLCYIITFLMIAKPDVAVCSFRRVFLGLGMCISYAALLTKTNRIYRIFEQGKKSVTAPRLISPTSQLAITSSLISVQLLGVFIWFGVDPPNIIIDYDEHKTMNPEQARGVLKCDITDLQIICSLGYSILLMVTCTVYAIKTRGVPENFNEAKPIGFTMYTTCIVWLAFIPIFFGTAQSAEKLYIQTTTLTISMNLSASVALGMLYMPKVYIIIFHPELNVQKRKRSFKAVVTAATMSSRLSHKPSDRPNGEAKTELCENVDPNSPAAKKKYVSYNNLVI
Experiment: Agonist activity at rat mGlu7 receptor expressed in HEK293 cells assessed as IP1 accumulation by IP-One functional assay
Assay type: cell-based
How it was run: as §1

| SMILES | EC50 [µM] |
| --- | --- |
| N[C@@H](C[C@]1(C(=O)O)C[C@H]1C(=O)O)C(=O)O | 120 |
| N[C@@H](C[C@@]1(C(=O)O)C[C@@H]1C(=O)O)C(=O)O | > 1000 |

Biological target: T3, Excitatory amino acid transporter 3 (Homo sapiens, UniProt P43005)
T3 sequence (P43005 whole entry): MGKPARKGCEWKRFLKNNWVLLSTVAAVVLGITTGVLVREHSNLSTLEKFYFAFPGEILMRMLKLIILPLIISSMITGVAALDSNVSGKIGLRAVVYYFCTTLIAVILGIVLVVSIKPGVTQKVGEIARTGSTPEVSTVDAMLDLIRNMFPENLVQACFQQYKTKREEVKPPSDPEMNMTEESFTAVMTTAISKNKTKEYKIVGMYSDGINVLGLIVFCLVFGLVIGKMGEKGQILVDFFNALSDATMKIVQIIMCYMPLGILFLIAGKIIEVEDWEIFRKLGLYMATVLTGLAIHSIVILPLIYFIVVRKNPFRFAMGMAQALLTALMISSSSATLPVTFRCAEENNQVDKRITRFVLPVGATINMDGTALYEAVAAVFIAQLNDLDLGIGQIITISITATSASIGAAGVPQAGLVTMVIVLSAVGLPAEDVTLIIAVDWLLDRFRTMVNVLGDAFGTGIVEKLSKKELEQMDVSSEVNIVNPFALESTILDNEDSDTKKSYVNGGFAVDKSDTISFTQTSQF
Experiment: Inhibition of human EAAT3 assessed as [3H]Asp uptake

| SMILES | IC50 [µM] |
| --- | --- |
| N[C@@H](C[C@]1(C(=O)O)C[C@H]1C(=O)O)C(=O)O | > 300 |
| N[C@@H](C[C@@]1(C(=O)O)C[C@@H]1C(=O)O)C(=O)O | > 300 |

Biological target: T4, Metabotropic glutamate receptor 2 (Rattus norvegicus, UniProt P31421)
T4 sequence (P31421 whole entry): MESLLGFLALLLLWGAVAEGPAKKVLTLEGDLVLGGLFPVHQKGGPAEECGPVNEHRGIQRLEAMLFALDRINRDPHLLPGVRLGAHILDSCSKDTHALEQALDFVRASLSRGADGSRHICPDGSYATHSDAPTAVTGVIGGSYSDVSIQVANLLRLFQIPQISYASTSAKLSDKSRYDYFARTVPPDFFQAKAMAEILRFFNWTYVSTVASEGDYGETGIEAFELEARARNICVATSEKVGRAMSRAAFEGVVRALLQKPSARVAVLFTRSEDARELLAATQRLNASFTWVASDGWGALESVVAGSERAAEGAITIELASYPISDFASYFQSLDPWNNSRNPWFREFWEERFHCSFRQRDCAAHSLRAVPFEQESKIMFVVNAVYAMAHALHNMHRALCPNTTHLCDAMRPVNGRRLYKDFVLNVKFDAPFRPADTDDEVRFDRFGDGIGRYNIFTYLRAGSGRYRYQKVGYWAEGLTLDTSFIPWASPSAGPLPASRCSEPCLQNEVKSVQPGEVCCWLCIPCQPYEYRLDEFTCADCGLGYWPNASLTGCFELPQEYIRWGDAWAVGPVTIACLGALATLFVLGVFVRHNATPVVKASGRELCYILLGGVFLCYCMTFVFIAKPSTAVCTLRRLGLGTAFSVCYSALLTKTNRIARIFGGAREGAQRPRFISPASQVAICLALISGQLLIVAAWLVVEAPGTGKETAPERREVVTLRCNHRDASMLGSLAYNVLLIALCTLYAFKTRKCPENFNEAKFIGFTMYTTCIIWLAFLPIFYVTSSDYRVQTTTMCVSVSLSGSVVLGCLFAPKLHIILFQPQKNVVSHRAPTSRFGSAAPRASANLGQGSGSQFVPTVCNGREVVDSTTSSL
Experiment: Agonist activity at rat mGlu2 receptor by FRET based mGlu sensor assay
How it was run: (§2)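 Receptor carried an N-terminal SNAP-tag and was transfected into HEK293 cells. At 24 h, surface receptors were labelled for 1 h with 100 nM SNAP-Lumi4-Tb (donor) and 60 nM SNAP Green (acceptor), washed three times, then drug was added. Time-resolved FRET was recorded at 520 nm, at least in duplicate.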

| SMILES | EC50 [µM] |
| --- | --- |
| N[C@@H](C[C@]1(C(=O)O)C[C@H]1C(=O)O)C(=O)O | > 1000 |
| N[C@@H](C[C@@]1(C(=O)O)C[C@@H]1C(=O)O)C(=O)O | > 1000 |

Biological target: Metabotropic glutamate receptor 6 (Rattus norvegicus, UniProt P35349)
Sequence (P35349 whole entry): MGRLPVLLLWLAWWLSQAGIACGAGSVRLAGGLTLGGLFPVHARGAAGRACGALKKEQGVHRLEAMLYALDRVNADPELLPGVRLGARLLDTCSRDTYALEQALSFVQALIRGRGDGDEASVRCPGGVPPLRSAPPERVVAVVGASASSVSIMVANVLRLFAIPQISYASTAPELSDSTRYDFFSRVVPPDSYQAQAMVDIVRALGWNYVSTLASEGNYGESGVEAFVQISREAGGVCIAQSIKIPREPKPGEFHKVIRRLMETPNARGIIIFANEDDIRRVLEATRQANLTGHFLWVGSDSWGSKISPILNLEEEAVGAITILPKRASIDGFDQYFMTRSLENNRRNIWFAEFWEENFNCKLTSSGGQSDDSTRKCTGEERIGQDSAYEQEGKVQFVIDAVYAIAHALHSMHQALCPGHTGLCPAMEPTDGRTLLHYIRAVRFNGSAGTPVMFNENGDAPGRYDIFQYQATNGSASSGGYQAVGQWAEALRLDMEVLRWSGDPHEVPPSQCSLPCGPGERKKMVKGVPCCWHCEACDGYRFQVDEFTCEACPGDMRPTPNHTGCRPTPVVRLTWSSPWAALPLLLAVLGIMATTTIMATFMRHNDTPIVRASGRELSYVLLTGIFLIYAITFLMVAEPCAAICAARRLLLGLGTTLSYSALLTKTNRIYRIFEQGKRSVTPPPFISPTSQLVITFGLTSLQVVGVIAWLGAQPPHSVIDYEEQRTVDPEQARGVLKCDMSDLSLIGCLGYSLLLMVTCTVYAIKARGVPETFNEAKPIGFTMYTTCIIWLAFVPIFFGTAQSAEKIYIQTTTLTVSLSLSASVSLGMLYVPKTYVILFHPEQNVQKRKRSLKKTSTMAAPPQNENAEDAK
Experiment: Agonist activity at rat mGlu6 receptor expressed in HEK293 cells assessed as IP1 accumulation by IP-One functional assay
Assay type: cell-based
How it was run: as §1

| SMILES | EC50 [µM] |
| --- | --- |
| N[C@@H](C[C@]1(C(=O)O)C[C@H]1C(=O)O)C(=O)O | 0.49 |
| N[C@@H](C[C@@]1(C(=O)O)C[C@@H]1C(=O)O)C(=O)O | 17.8 |

Biological target: Glutamate NMDA receptor
Experiment: Displacement of [3H]CGP from rat synaptosome NMDA receptor after 60 mins by microplate scintillation counter analysis
Assay type: protein-complex assay

| SMILES | Ki [µM] |
| --- | --- |
| N[C@@H](C[C@]1(C(=O)O)C[C@H]1C(=O)O)C(=O)O | 13 |
| N[C@@H](C[C@@]1(C(=O)O)C[C@@H]1C(=O)O)C(=O)O | 15 |

Biological target: T4, Metabotropic glutamate receptor 2
Experiment: Agonist activity at rat mGlu2 receptor expressed in HEK293 cells assessed as IP1 accumulation by IP-One functional assay
Assay type: cell-based
How it was run: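 HEK293 cells were transiently electroporated with the rat receptor plus a chimeric Gi/Gq protein for PLC coupling and EAAC1. Medium was replaced by Glutamax at least 2 h before agonist. IP1 accumulation was measured by HTRF 24 h post-transfection, at least in duplicate.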

| SMILES | EC50 [µM] |
| --- | --- |
| N[C@@H](C[C@]1(C(=O)O)C[C@H]1C(=O)O)C(=O)O | 145 |
| N[C@@H](C[C@@]1(C(=O)O)C[C@@H]1C(=O)O)C(=O)O | > 1000 |

Biological target: Metabotropic glutamate receptor 5 (Rattus norvegicus, UniProt P31424)
Experiment: Agonist activity at rat mGlu5 receptor expressed in HEK293 cells assessed as IP1 accumulation by IP-One functional assay
Assay type: cell-based

| SMILES | EC50 [µM] |
| --- | --- |
| N[C@@H](C[C@]1(C(=O)O)C[C@H]1C(=O)O)C(=O)O | > 1000 |
| N[C@@H](C[C@@]1(C(=O)O)C[C@@H]1C(=O)O)C(=O)O | > 1000 |

Biological target: Metabotropic glutamate receptor 3 (Rattus norvegicus) (UniProt P31422)
Experiment: Agonist activity at mGlu3 receptor (rat) assessed as IP1 accumulation preincubated with 3 uM LY341495 for 20 mins followed by addition of 1 mM of compound by IP-One functional assay

| SMILES | Activity |
| --- | --- |
| N[C@@H](C[C@]1(C(=O)O)C[C@H]1C(=O)O)C(=O)O | inactive |

Biological target: Metabotropic glutamate receptor 3 (Rattus norvegicus, UniProt P31422)
Experiment: Agonist activity at rat mGlu3 receptor by FRET based mGlu sensor assay
How it was run: as §2, with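 “duplicate. EC50 ± SEM came from n = 4−6 experiments.” for “duplicate.”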

| SMILES | EC50 [µM] |
| --- | --- |
| N[C@@H](C[C@]1(C(=O)O)C[C@H]1C(=O)O)C(=O)O | > 1000 |
| N[C@@H](C[C@@]1(C(=O)O)C[C@@H]1C(=O)O)C(=O)O | > 1000 |
